Reference: PubChem BioAssay
Records with an inconclusive call do not appear.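 Rule for the calls, unless noted: active = cell viability at or below a set limit in both duplicate runs, the limit being the all-compound median minus 4 SD (cut at about 23% in these data, passing the limit was not always enough); inconclusive = no clear call, values can overlap the other calls; inactive = the rest.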

How the values were obtained:
[1] = S. cerevisiae growth inhibition in permissive medium (OD615), pilot counter-assay for S. cerevisiae lifespan shortening project, permissive growth control (AID 705;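 active = growth inhibition above 25% in both replicates, a cutoff set 3 SD above the mean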); conditions: OD615, 24 h, at 10 µM, hits give high values
Outline: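 assay system = Saccharomyces cerevisiae strain carrying genetically modified DeaD replicative-lifespan system | medium = SC raffinose/galactose permissive medium | dosing = 10 µM single dose, 0.25% DMSO | schedule = 24 h compound exposure at 30 °C after 4 h pre-growth | measured by = OD at 615 nm | read-out basis = growth inhibition from lowered OD615 after 24 h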

[2] = S. cerevisiae growth inhibition in restrictive medium, OD615, pilot screen, restrictive growth control, yeast lifespan reduction project (AID 706;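 active = growth inhibition above a set limit, 3 SD over mean compound inhibition, in both replicates, cut at about 43% in these data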;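 note: modified DeaD lifespan yeast strain shifted to restrictive glucose medium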); conditions: OD615, 48 h, at 10 µM, hits give high values
Outline: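 Buffer or medium: CSMM-D glucose medium. Material: genetically modified Saccharomyces cerevisiae, DeaD replicative lifespan assay strain. Times: 48 h compound exposure at 30 °C. Measured by: optical density at 615 nm.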

[3] = doxorubicin toxicity protection in MRP-1 cells – H69AR cells, CellTiter-Glo, duplicate, MRP-1 activator project, pilot screen (AID 807;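 active = viability increase at or above a cutoff of the median across tested compounds plus 3 SD, cut at about 8.5% in these data, passing the limit was not always enough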;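 note: compound pretreatment 18-22 h then 72 h combined with doxorubicin; 0% = doxorubicin alone and 100% = vehicle without doxorubicin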); conditions: H69AR viability with doxorubicin, CellTiter-Glo luminescence; at 10 µM; hits give high values
[4] = viability of HCT116 without oncogenic beta-catenin – human colon tumor cells, pilot screen (AID 823); conditions: HCT116 beta-catenin knockout viability, CellTiter-Glo, 60 h; at 10 µM; hits give low values;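 note: 0% = wells killed by 20 µM Hyamine and 100% = untreated DMSO cell wells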
[5] = viability of PTEN-null HCT116 cells – cell-based, HCT116 clonal line, CellTiter-Glo, pilot screen (AID 824;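 active = viability at or below 27.92% in each of two runs, the all-compound median minus 4 SD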;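 note: 0% = 20 µM Hyamine control and 100% = vehicle cell control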); conditions: HCT116 PTEN-deleted viability, 60 h, at 10 µM, hits give low values
[6] = RAM pathway blockade in budding yeast – dse1pr::URA3 reporter, 5-FOA selection, pilot screen (AID 869;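 active = inhibition over a set limit, the all-compound mean plus 3 SD, in both replicate runs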;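 note: 0% = DMSO wells with no growth and 100% = 10 µM 1-NA-PP1 with full growth; RAM network block rescues cells from 5-FOA so hits raise OD615 growth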); conditions: S. cerevisiae dse1pr::URA3 5-FOA growth, OD615, 2 d; at 10 µM; hits give high values; strain carries analog-sensitive mutant Cbk1 kinase
[7] = RAM signaling pathway blockade in yeast – S. cerevisiae, Pdr1DBD-CYC8 efflux-inhibited sensitized strain, primary screen (AID 1298;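 active = RAM network inhibition above 8.4% in each of two replicates, 3 SD over the compound average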;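 note: 0% = DMSO untreated cells without growth and 100% = 10 µM 1-NA-PP1 full growth; higher means more yeast growth rescued from 5-FOA killing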); conditions: S. cerevisiae cbk1-as DSE1-URA3 strain, 5-FOA growth OD615, 2 d; at 50 µM; hits give high values

COc1ccc(-c2csc(N3CCN(C(=O)c4ccco4)CC3)n2)cc1
inactive: growth inhibition [1] -13% | growth inhibition [2] 19% | viability increase [3] 2.74% | viability [4] 98.5% | viability [5] 85.1% | inhibition [6] 0.95% | RAM network inhibition [7] 2.04%

COc1ccc(C2c3sc(=O)[nH]c3SC3C(=O)N(c4ccccc4)C(=O)C32)cc1 (configuration not stated)
inactive: growth inhibition [1] -6.11% | growth inhibition [2] 12.6% | viability increase [3] 0.68% | viability [4] 99.9% | viability [5] 99.3% | inhibition [6] 2.98% | RAM network inhibition [7] 5.53%

Cc1cccn2c(=O)c(C=NCc3ccco3)c(Nc3ccc(Cl)cc3)nc12
inactive: growth inhibition [1] -14.3% | growth inhibition [2] -2.91% | viability increase [3] -6.81% | viability [4] 79.7% | viability [5] 76.1% | inhibition [6] 1.09% | RAM network inhibition [7] 1.21%

Cc1ccc(S(=O)(=O)NCC(=O)N2CCOCC2)cc1
inactive: growth inhibition [1] -3.62% | growth inhibition [2] -10.3% | viability increase [3] -1.57% | viability [4] 103% | viability [5] 109% | inhibition [6] -0.085% | RAM network inhibition [7] 0.68%

CC(=O)Nc1ccc(S(=O)(=O)NCCc2cc3c(C)ccc(C)c3[nH]c2=O)cc1
inactive: growth inhibition [1] -10.1% | growth inhibition [2] -6.53% | viability increase [3] -0.47% | viability [4] 98.2% | viability [5] 94.2% | inhibition [6] 1.82% | RAM network inhibition [7] 1.05%

COC(=O)CCC(=O)Nc1nc(-c2ccccc2)cs1
inactive: growth inhibition [1] -18.5% | growth inhibition [2] -17.9% | viability increase [3] -0.35% | viability [4] 99% | viability [5] 99.1% | inhibition [6] 0.475% | RAM network inhibition [7] 11%

CCc1ccccc1NC(=O)c1cc(-c2cccc(O)c2)on1
inactive: growth inhibition [1] -21.2% | growth inhibition [2] -5.59% | viability increase [3] -1.49% | viability [4] 98% | viability [5] 96% | inhibition [6] 4.72% | RAM network inhibition [7] 8.2%

CC(C)(C)OC(=O)N1CCC(C(N)=O)CC1
inactive: growth inhibition [1] -1.93% | growth inhibition [2] 0.2% | viability increase [3] -0.33% | viability [4] 103% | viability [5] 104% | inhibition [6] 0.535% | RAM network inhibition [7] 0.06%

CC1CCCN(C(=O)c2ccc3c(c2)C(=O)N(CCC2=CCCCC2)C3=O)C1 (configuration not stated)
inactive: growth inhibition [1] -5.42% | growth inhibition [2] -30.7% | viability increase [3] -0.25% | viability [4] 87.5% | viability [5] 83.8% | inhibition [6] 0.28% | RAM network inhibition [7] 3.27%

CCCN(CCC)S(=O)(=O)c1cc(Br)cc2c1N(C(=O)CC)CC2
inactive: growth inhibition [1] -8.33% | growth inhibition [2] -21.3% | viability increase [3] -4.77% | viability [4] 65.9% | viability [5] 69.7% | inhibition [6] 0.885% | RAM network inhibition [7] 4.71%

O=C(NCCO)c1ccc2[nH]c3c(c2c1)CCCC3
inactive: growth inhibition [1] -12.1% | growth inhibition [2] -18.9% | viability increase [3] -0.28% | viability [4] 98.9% | viability [5] 96.1% | inhibition [6] 1.46% | RAM network inhibition [7] 4.19%

CCOc1cc(/C=N/n2cnnc2)ccc1OCC(=O)Nc1ccccc1OC
inactive: growth inhibition [1] 0.995% | growth inhibition [2] 0.62% | viability increase [3] -1.37% | viability [4] 101% | viability [5] 95.7% | inhibition [6] 1.91% | RAM network inhibition [7] 2.52%

CCC(=O)Nc1c2c(nn1-c1cccc(Cl)c1)CSC2
inactive: growth inhibition [1] -7.68% | growth inhibition [2] -8.67% | viability increase [3] -1.61% | viability [4] 89.7% | viability [5] 86.1% | inhibition [6] 2.1% | RAM network inhibition [7] 1.11%

CCOc1ccc(C2CC(c3ccc(CC)cc3)Nc3nc(N)nn32)cc1 (configuration not stated)
inactive: growth inhibition [1] 13.7% | growth inhibition [2] 21.5% | viability increase [3] 5.61% | viability [4] 97.5% | viability [5] 90.2% | inhibition [6] 0.69% | RAM network inhibition [7] 8.15%

CC1(C)Nc2ccccc2N(CC(=O)N2CCCCC2)C1=O
inactive: growth inhibition [1] 0.325% | growth inhibition [2] -1.38% | viability increase [3] -0.05% | viability [4] 107% | viability [5] 103% | inhibition [6] -0.16% | RAM network inhibition [7] 0.97%

O=C(Nc1ccc(Cl)cn1)c1cccc(F)c1
inactive: growth inhibition [1] -8.65% | growth inhibition [2] 3.83% | viability increase [3] -5.84% | viability [4] 37% | viability [5] 33.9% | inhibition [6] 0.27% | RAM network inhibition [7] 1.17%

O=C(c1ccccc1S(=O)(=O)NCc1ccccc1)N1CCCC1
inactive: growth inhibition [1] -12% | growth inhibition [2] -20.3% | viability increase [3] -0.09% | viability [4] 110% | viability [5] 98% | inhibition [6] 1.66% | RAM network inhibition [7] 3.93%

CCC(=O)c1ccc(N2CCN(C(=O)COc3ccc(F)cc3)CC2)c(F)c1
inactive: growth inhibition [1] -5.39% | growth inhibition [2] -3.45% | viability increase [3] -2.21% | viability [4] 73.7% | viability [5] 82.5% | inhibition [6] 1.71% | RAM network inhibition [7] 5.92%

O=C(OC1CCCCC1)c1ccc(NC(=O)c2ccco2)cc1
inactive: growth inhibition [1] -1.26% | growth inhibition [2] -7.55% | viability increase [3] -2.73% | viability [4] 70.1% | viability [5] 77.5% | inhibition [6] 0.87% | RAM network inhibition [7] 2.81%

Cc1nc2ccc(NC(=O)c3ccc(S(=O)(=O)N4CCOCC4)cc3)cc2s1
inactive: growth inhibition [1] -2.22% | growth inhibition [2] -2.84% | viability increase [3] 0.28% | viability [4] 95.3% | viability [5] 93.8% | inhibition [6] 3.07% | RAM network inhibition [7] 4.83%

Cc1cc(C)cc(N(CC(=O)NCc2ccco2)S(=O)(=O)c2c(C)noc2C)c1
inactive: growth inhibition [1] -22% | growth inhibition [2] -17.1% | viability increase [3] -4.19% | viability [4] 95.2% | viability [5] 84.5% | inhibition [6] 2.42% | RAM network inhibition [7] 5.53%

CCc1nnc(NC(=O)CSc2nnc(Cc3cccn3C)n2C)s1
inactive: growth inhibition [1] 5.43% | growth inhibition [2] 30.4% | viability increase [3] -1.23% | viability [4] 100% | viability [5] 96% | inhibition [6] 0.7% | RAM network inhibition [7] 1.19%

Cn1c(=O)oc2cc(S(=O)(=O)NCCN3CCc4ccccc4C3)ccc21
inactive: growth inhibition [1] -14.3% | growth inhibition [2] -10.7% | viability increase [3] -3.63% | viability [4] 98.5% | viability [5] 89.9% | inhibition [6] 1.6% | RAM network inhibition [7] 0.61%

O=C(O)CCn1c(-c2ccccc2)cc2c1CCCC2=O
inactive: growth inhibition [1] 1.65% | growth inhibition [2] -0.555% | viability increase [3] -0.35% | viability [4] 95.7% | viability [5] 95% | inhibition [6] 4.84% | RAM network inhibition [7] 0.47%

CCc1ccc2c(c1)C(NC(C)=O)C(=O)N2CC (configuration not stated)
inactive: growth inhibition [1] -11.8% | growth inhibition [2] -3% | viability increase [3] -0.55% | viability [4] 78.5% | viability [5] 86% | inhibition [6] 0.73% | RAM network inhibition [7] 0.8%

Cc1cc(NCc2ccc3c(c2)OCO3)n2nc(C)nc2n1
inactive: growth inhibition [1] -16.8% | growth inhibition [2] -2% | viability increase [3] -0.9% | viability [4] 94.4% | viability [5] 87.5% | inhibition [6] 0.44% | RAM network inhibition [7] -0.15%

CCC(CC)C(=O)Nc1ccccc1NC(C)=O
inactive: growth inhibition [1] -3.13% | growth inhibition [2] 0.295% | viability increase [3] 0.4% | viability [4] 99.8% | viability [5] 98% | inhibition [6] 0.36% | RAM network inhibition [7] 4.35%

COc1cccc(-c2csc(NC(=O)C3CC3)n2)c1
inactive: growth inhibition [1] 1.37% | growth inhibition [2] 13.5% | viability increase [3] 4.92% | viability [4] 96.6% | viability [5] 91.5% | inhibition [6] -0.98% | RAM network inhibition [7] 1.49%

O=C(Cn1cc2c(n1)CCCCC2)NCc1cccs1
inactive: growth inhibition [1] 0.86% | growth inhibition [2] 0.58% | viability increase [3] -1.84% | viability [4] 100% | viability [5] 87.7% | inhibition [6] 0.935% | RAM network inhibition [7] 1.69%

C=C(C)CSc1nc2c(c(=O)[nH]c(=O)n2C)n1CCC(C)C
inactive: growth inhibition [1] -17.9% | growth inhibition [2] -22.9% | viability increase [3] -2.5% | viability [4] 80.8% | viability [5] 80.9% | inhibition [6] 1.38% | RAM network inhibition [7] 1.85%

Cc1cccc(N2CCN(S(C)(=O)=O)CC2)c1C
inactive: growth inhibition [1] -14.5% | growth inhibition [2] -14.1% | viability increase [3] -0.12% | viability [4] 108% | viability [5] 95.3% | inhibition [6] 0.76% | RAM network inhibition [7] 5.4%

Fc1ccc(C2CC(c3ccccc3)Nc3ncnn32)cc1 (configuration not stated)
inactive: growth inhibition [1] -10.3% | growth inhibition [2] -3.12% | viability increase [3] -0.63% | viability [4] 93.5% | viability [5] 98.1% | inhibition [6] 1.04% | RAM network inhibition [7] 1.19%

Cc1ccccc1CN1CCN(CC(=O)NCc2ccccn2)C1=O
inactive: growth inhibition [1] 4.21% | growth inhibition [2] 10.8% | viability increase [3] 1.17% | viability [4] 106% | viability [5] 108% | inhibition [6] -0.32% | RAM network inhibition [7] 1.55%

Cc1nc(CNS(=O)(=O)c2ccccc2F)cs1
inactive: growth inhibition [1] -2.92% | growth inhibition [2] 0.715% | viability increase [3] -0.6% | viability [4] 94.1% | viability [5] 91.5% | inhibition [6] 0.335% | RAM network inhibition [7] -0.57%

CCCCNC(=O)Nc1cc(C(=O)OC)ccc1C
inactive: growth inhibition [1] -6.38% | growth inhibition [2] -14.2% | viability increase [3] 0.11% | viability [4] 85.2% | viability [5] 91.4% | inhibition [6] 1.55% | RAM network inhibition [7] 7.5%

Cc1cc(C)c(NC(=O)C(C)(C)C)c(Cl)c1
inactive: growth inhibition [1] -6.4% | growth inhibition [2] 6.2% | viability increase [3] -0.89% | viability [4] 89.8% | viability [5] 86.2% | inhibition [6] 1.72% | RAM network inhibition [7] 1.23%
